Legend:
Type in all cases: ADME
[1] = test system: Liver microsome; test: Half life in human liver microsomes by LC-MS/MS analysis
Method in brief: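 Compound at 1 μM with 1 mg/mL liver microsomes in 100 mM potassium phosphate pH 7.4 at 37 °C with shaking. Reaction started with 1 mM NADPH (final). Aliquots were taken at 0, 5, 10, 20, 40 and 60 min and quenched in acetonitrile. Parallel incubations without NADPH were run.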

[2] = molecular target: Cytochrome P450 2C19 (Homo sapiens, UniProt P33261); test: (§1) Inhibition of CYP2C19 (unknown origin) using (S)-mephentoin substrate at 20 uM; settings: 20 µM
Chain of Cytochrome P450 2C19 (P33261 whole entry): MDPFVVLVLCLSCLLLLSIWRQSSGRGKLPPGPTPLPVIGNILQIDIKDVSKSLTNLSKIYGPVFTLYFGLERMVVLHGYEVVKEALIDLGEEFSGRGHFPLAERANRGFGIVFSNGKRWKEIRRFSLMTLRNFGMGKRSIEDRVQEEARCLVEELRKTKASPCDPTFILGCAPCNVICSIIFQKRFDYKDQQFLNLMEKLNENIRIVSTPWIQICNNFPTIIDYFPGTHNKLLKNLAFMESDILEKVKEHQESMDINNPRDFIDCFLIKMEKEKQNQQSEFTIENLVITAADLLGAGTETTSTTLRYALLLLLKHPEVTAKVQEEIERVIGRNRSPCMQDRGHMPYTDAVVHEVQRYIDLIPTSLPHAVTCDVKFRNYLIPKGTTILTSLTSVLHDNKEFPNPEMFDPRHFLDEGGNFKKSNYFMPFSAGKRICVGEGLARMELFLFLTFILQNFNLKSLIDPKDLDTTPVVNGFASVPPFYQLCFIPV
Method in brief: (§2)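 Human liver microsomes with probe substrate and an NADPH-regenerating system in 0.1 M potassium phosphate pH 7.4 at 37 °C, run in duplicate. Inhibitor at 0–20 μM (0–2.5 μM for one compound), eight concentrations. Reactions were stopped with acetonitrile/formic acid containing isotope-labelled internal standard, and metabolite area ratios were compared with and without inhibitor. IC50 was taken by linear interpolation between bracketing concentrations.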

[3] = molecular target: T1, Cytochrome P450 1A2 (Homo sapiens, UniProt P05177); test: Inhibition of CYP1A2 (unknown origin) using tacrin substrate at 20 uM; settings: 20 µM; method in brief: as §2
T1 sequence (P05177 whole entry): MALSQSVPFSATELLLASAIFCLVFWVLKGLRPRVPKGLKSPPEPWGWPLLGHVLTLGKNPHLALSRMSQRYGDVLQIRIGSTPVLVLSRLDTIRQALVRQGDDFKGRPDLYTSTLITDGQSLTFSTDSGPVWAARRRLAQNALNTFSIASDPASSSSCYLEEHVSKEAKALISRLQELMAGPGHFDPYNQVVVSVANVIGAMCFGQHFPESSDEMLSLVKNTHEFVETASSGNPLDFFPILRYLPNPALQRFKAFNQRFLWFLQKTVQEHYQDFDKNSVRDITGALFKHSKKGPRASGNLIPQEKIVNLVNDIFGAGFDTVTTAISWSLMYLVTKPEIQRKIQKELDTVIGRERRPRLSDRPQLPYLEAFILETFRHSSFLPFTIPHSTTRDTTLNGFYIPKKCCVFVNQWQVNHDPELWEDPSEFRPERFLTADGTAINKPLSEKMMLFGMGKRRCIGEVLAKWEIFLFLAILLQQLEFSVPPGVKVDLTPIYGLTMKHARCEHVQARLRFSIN

[4] = molecular target: T2, CYP2C19 (Homo sapiens, UniProt P33261); test: Inhibition of CYP2C19 (unknown origin) using (S)-mephentoin substrate at 2.5 uM; settings: probe (S)-mephentoin; method in brief: as §2
T2 sequence (P33261 whole entry): as the sequence (P33261 whole entry) above

[5] = molecular target: CYP1A2 (Homo sapiens, UniProt P05177); test: Inhibition of CYP1A2 (unknown origin) using tacrin substrate at 2.5 uM; settings: probe tacrin; method in brief: as §2
[6] = molecular target: CYP2C8 (Homo sapiens, UniProt P10632); test: Inhibition of CYP2C8 (unknown origin) using amodiaquine substrate at 2.5 uM; settings: probe amodiaquine; method in brief: as §2
Chain of CYP2C8 (P10632 whole entry): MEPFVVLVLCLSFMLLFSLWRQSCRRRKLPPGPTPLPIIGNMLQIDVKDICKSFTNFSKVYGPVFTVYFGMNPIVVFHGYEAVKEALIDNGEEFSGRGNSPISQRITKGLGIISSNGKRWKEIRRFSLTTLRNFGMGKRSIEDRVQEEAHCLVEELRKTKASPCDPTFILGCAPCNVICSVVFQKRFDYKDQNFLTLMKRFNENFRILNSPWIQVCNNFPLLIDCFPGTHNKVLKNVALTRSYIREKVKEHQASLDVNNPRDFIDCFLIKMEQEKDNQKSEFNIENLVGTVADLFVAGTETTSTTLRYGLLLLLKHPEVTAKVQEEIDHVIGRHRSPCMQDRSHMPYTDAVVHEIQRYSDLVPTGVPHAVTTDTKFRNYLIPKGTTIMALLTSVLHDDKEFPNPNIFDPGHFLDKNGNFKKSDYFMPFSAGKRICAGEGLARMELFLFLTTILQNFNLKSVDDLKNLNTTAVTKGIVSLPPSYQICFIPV

[7] = molecular target: CYP3A4 (Homo sapiens, UniProt P08684); test: Inhibition of CYP3A4 (unknown origin) using testosterone substrate at 2.5 uM; settings: probe testosterone; method in brief: as §2
Chain of CYP3A4 (P08684 whole entry): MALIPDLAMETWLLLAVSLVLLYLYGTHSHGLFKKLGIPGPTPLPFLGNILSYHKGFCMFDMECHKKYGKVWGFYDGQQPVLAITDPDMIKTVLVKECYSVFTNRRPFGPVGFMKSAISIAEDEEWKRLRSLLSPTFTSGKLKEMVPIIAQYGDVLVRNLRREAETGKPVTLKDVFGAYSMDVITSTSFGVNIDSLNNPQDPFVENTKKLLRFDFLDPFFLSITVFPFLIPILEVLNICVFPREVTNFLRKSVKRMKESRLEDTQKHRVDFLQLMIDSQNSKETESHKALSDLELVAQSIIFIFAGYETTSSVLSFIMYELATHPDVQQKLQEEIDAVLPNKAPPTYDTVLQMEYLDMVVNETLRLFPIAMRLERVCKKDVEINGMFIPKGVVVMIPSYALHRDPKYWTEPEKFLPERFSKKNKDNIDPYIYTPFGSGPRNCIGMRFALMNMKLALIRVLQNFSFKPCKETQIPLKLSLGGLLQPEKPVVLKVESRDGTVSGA

[8] = molecular target: T2, CYP2C19; test: as §1; settings: probe (S)-mephentoin; method in brief: as §2

## Oc1nc(SCc2ccc(Cl)cc2)nc2c1CCC2
[1]
  t1/2: 10.4 min

## Cc1cc(CNC(=O)c2cc(C(=O)NCc3ccc(F)c(C)c3)ncn2)ccc1F
[2]
  inhibition (INH): > 10%
[3]
  inhibition (INH): > 10%

## Cn1c(=O)n(Cc2ccc(C(=O)O)cc2)c(=O)c2cc(C#CCc3ccccc3)ccc21
[4]
  inhibition at 2.5 µM: < 50%
[5]
  inhibition at 2.5 µM: 17%
[6]
  inhibition at 2.5 µM: < 50%
[7]
  inhibition at 2.5 µM: < 50%

## COC(=O)c1ccc(CSc2nc3c(c(=O)[nH]2)CCC3)cc1
[8]
  inhibition at 20 µM: < 50%

Source: ChEMBL document CHEMBL3352788, “Characterization of selective exosite-binding inhibitors of matrix metalloproteinase 13 that prevent articular cartilage degradation in vitro” (J Med Chem, 2014)
